This note sets out measurements from ChEMBL document CHEMBL1275592, “AmpN-AmpG operon is essential for expression of L1 and L2 beta-lactamases in Stenotrophomonas maltophilia” (2010).

Common to all, as to format: functional
In experiment [1] the test system is Stenotrophomonas maltophilia. The experiment can be described thus: Antimicrobial activity against ampN deficient Stenotrophomonas maltophilia KJ by Etest. Put shortly:
(§1)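 Imipenem and meropenem MICs were read from Etest strips, following the manufacturer's instructions.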

The subject of experiment [2] is Stenotrophomonas maltophilia. The experiment in a line: Antimicrobial activity against Stenotrophomonas maltophilia KJN2 harboring ampN with xylE-Gmomega cassette insertion by Etest. The essentials:
as §1

Experiment [3] deals with Stenotrophomonas maltophilia. The experiment can be described thus: Antimicrobial activity against Stenotrophomonas maltophilia KJN2 harboring pRK415 plasmid and ampN with xylE-Gmomega cassette insertion by Etest. The essentials:
as §1

The test system of experiment [4] is Stenotrophomonas maltophilia. The experiment can be described thus: Antimicrobial activity against Stenotrophomonas maltophilia KJG harboring ampG with xylE-Gmomega cassette insertion by Etest. The essentials:
as §1

Experiment [5] deals with Stenotrophomonas maltophilia. The experiment in a line: Antimicrobial activity against Stenotrophomonas maltophilia KJN2 harboring pRK-EcG plasmid and ampN with xylE-Gmomega cassette insertion by Etest. Put shortly: as §1
Experiment [6] relates to Stenotrophomonas maltophilia. The experiment can be described thus: Antimicrobial activity against ampN deficient Stenotrophomonas maltophilia KJ harboring ampG with xylE-Gmomega cassette insertion by Etest. Put shortly: as §1
Experiment [7] relates to Stenotrophomonas maltophilia. The experiment in a line: Antimicrobial activity against Stenotrophomonas maltophilia KJN2 harboring pRK-NG plasmid and ampN with xylE-Gmomega cassette insertion by Etest. Put shortly:
as §1

Experiment [8] relates to Stenotrophomonas maltophilia. The experiment in a line: Antimicrobial activity against Stenotrophomonas maltophilia KJ by Etest. The essentials: as §1
The subject of experiment [9] is Stenotrophomonas maltophilia. The experiment can be described thus: Antimicrobial activity against Stenotrophomonas maltophilia KJN2 harboring pRK-G plasmid and ampN with xylE-Gmomega cassette insertion by Etest. The essentials: as §1
In experiment [10] the test system is Stenotrophomonas maltophilia. The experiment in a line: Antimicrobial activity against Stenotrophomonas maltophilia KJN1 harboring ampN with xylE-Gmomega cassette insertion by Etest. Put shortly:
as §1

Experiment [11] concerns Stenotrophomonas maltophilia. The experiment in a line: Antimicrobial activity against Stenotrophomonas maltophilia KJG harboring ampG with xylE-Gmomega cassette insertion by agar dilution method. The essentials: (§2)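 MICs were determined in triplicate by standard 2-fold serial agar dilution, following CLSI guidelines.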
The subject of experiment [12] is Stenotrophomonas maltophilia. The experiment can be described thus: Antimicrobial activity against Stenotrophomonas maltophilia KJN2 harboring ampN with xylE-Gmomega cassette insertion by agar dilution method. Put shortly:
as §2
In general terms: In agar dilution the substance is mixed into plates at graded concentrations.

Experiment [13] has as its system Stenotrophomonas maltophilia. The experiment in a line: Antimicrobial activity against Stenotrophomonas maltophilia KJN2 harboring pRK-G plasmid and ampN with xylE-Gmomega cassette insertion by agar dilution method. The essentials: as §2
The subject of experiment [14] is Stenotrophomonas maltophilia. The experiment in a line: Antimicrobial activity against Stenotrophomonas maltophilia KJN1 harboring ampN with xylE-Gmomega cassette insertion by agar dilution method. Put shortly: as §2
In experiment [15] the test system is Stenotrophomonas maltophilia. The experiment can be described thus: Antimicrobial activity against Stenotrophomonas maltophilia KJN2 harboring pRK-EcG plasmid and ampN with xylE-Gmomega cassette insertion by agar dilution method. Put shortly:
as §2

Experiment [16] relates to Stenotrophomonas maltophilia. The experiment can be described thus: Antimicrobial activity against Stenotrophomonas maltophilia KJN2 harboring pRK415 plasmid and ampN with xylE-Gmomega cassette insertion by agar dilution method. The essentials: as §2
Experiment [17] has as its system Stenotrophomonas maltophilia. The experiment can be described thus: Antimicrobial activity against ampN deficient Stenotrophomonas maltophilia KJ by agar dilution method. The essentials: as §2
For experiment [18], the system named is Stenotrophomonas maltophilia. The experiment can be described thus: Antimicrobial activity against Stenotrophomonas maltophilia KJ harboring pRK415 plasmid by agar dilution method. Put shortly:
as §2

In experiment [19] the test system is Stenotrophomonas maltophilia. The experiment can be described thus: Antimicrobial activity against ampN deficient Stenotrophomonas maltophilia KJ harboring ampG with xylE-Gmomega cassette insertion by agar dilution method. The essentials: as §2
Experiment [20] relates to Stenotrophomonas maltophilia. The experiment can be described thus: Antimicrobial activity against Stenotrophomonas maltophilia KJ by agar dilution method. Put shortly:
as §2

The test system of experiment [21] is Stenotrophomonas maltophilia. The experiment in a line: Antimicrobial activity against Stenotrophomonas maltophilia KJ harboring pRK-NG plasmid by agar dilution method. The essentials:
as §2

In experiment [22] the test system is Stenotrophomonas maltophilia. The experiment in a line: Antimicrobial activity against Stenotrophomonas maltophilia KJN2 harboring pRK-NG plasmid and ampN with xylE-Gmomega cassette insertion by agar dilution method. The essentials:
as §2

Molecules are shown by their SMILES. ≈ marks a conversion by molar mass, not a printed value.

Usually MIC stands for the lowest concentration found to suppress growth. A low value points to greater potency.

As to `C[C@@H](O)[C@H]1C(=O)N2C(C(=O)O)=C(S[C@@H]3CN[C@H](C(=O)N(C)C)C3)[C@H](C)[C@H]12` [MEROPENEM], the MIC in experiment [1] was 0.38 µg/mL (≈ 0.991 µM); in experiment [2], 0.38 µg/mL (≈ 0.991 µM); in experiment [3], 0.5 µg/mL (≈ 1.3 µM); in [4], 0.38 µg/mL (≈ 0.991 µM); in experiment [5], more than 32 µg/mL; in experiment [6], 0.38 µg/mL (≈ 0.991 µM). Further, the minimal inhibitory concentration (MIC) in experiment [7] is more than 32 µg/mL; in experiment [8] it was more than 32 µg/mL; in [9] it was 0.75 µg/mL (≈ 1.96 µM); in experiment [10], 0.5 µg/mL (≈ 1.3 µM).
For `CCN1CCN(C(=O)N[C@@H](C(=O)N[C@@H]2C(=O)N3[C@@H]2SC(C)(C)[C@@H]3C(=O)O)c2ccccc2)C(=O)C1=O` [PIPERACILLIN], the minimum inhibitory concentration (MIC) in [11] was determined as 32 µg/mL (≈ 61.8 µM); in experiment [12] it was 16 µg/mL (≈ 30.9 µM); in [13] it was 32 µg/mL (≈ 61.8 µM); in experiment [14], 32 µg/mL (≈ 61.8 µM); in experiment [15], 512 µg/mL (≈ 989 µM); in [16] it was 16 µg/mL (≈ 30.9 µM). Besides, the MIC in experiment [17] is 32 µg/mL (≈ 61.8 µM); in [18] it was 1020 µg/mL (≈ 1980 µM); in experiment [19], 16 µg/mL (≈ 30.9 µM); in experiment [20], 1020 µg/mL (≈ 1980 µM); in experiment [21], 1020 µg/mL (≈ 1980 µM); in [22], 1020 µg/mL (≈ 1980 µM).
